Results pooled from the literature.
Compare with care: the assays were run in different laboratories.
Target: Angiopoietin-1 receptor (TEK, Homo sapiens, UniProt Q02763)

With `O=C(NCc1ncc(C(F)(F)F)cc1Cl)c1ccc2c(c1)C1(CCS(=O)(=O)CC1)[C@@H](C1CC1)N2S(=O)(=O)c1ccc(F)cc1` the remaining binding was 96% (cell-free assay; competition with immobilised ligand; 1 µM).
`CC(C)(C)c1cc(C=C(C#N)C#N)cc(Br)c1O` has a remaining activity of 97.9% (enzyme activity; inhibitor; 0.5 µM).
For `COc1ncccc1-c1cnn2ccc(N3CCN(C(=O)OC(C)C)CC3)nc12`, the remaining binding was 98% (binding; competition with immobilised ligand; 1 µM).
`COc1cc(Nc2ncc(F)c(Nc3ccc4c(n3)NC(=O)C(C)(C)O4)n2)cc(OC)c1OC` has an inhibition of 94% (binding; 10 µM).
With `Cn1cncc1[C@@](O)(COc1ccc(C#N)cc1-c1ccc(OC(F)(F)F)cc1)c1ccc(C#N)cc1` the remaining binding was 92% (cell-free assay; competition with immobilised ligand; 1 µM).
`Cn1cc(-c2cc(F)cc(N3CCn4c(cc5c4CCCC5)C3=O)c2CO)cc(Nc2ccc(N3CCN(C4COC4)CC3)cn2)c1=O` has an inhibition of 7% (enzyme activity; inhibitor; 0.1 µM).
`O=c1[nH]c2ccccc2n1C1CCN(Cc2ccc(-c3[nH]c4cc5ncnc5cc4nc3-c3ccccc3)cc2)CC1` gave a remaining signal of 102% (cell-free assay; 0.5 µM).
The remaining binding of `Nc1ncc(-c2nc(N3CCOCC3)nc(N3CCOCC3)n2)c(C(F)F)n1` is reported as 99% (cell-free assay; competition with immobilised ligand; 10 µM).
The remaining binding of `Cc1nn(C)cc1-c1nc2c(N3CCN(Cc4ccc(Cl)cc4)CC3)c(Cl)cnc2[nH]1` is reported as 56% (binding; competition with immobilised ligand; 1 µM).
With `COCc1c(-c2cc3cc(C)cc(OC)c3s2)c2c(N)ncnn2c1CN1CCNC(=O)C1` the inhibition was 89% (cell-free assay; competition with immobilised ligand; 1 µM).
